# Screens from PubChem BioAssay.
# M18AAP inhibitor: PfM18AAP inhibitors, malaria aminopeptidase, primary screen, biochemical, QFRET, recombinant enzyme; M18 aspartyl aminopeptidase (Plasmodium falciparum 3D7); H-Glu-NHMec fluorogenic cleavage; inhibition, % at 7.35 µM; 290,000 tested, 1.2% active;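 active = inhibition above the campaign mean inhibition over all tested compounds plus 3 SD, cut at about 28% in these data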;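 note: 0% = plate median of test compound wells and 100% = 2 mM ZnCl2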
# RBBP9 inh: human RBBP9 inhibitors, primary screen, biochemical, fluorescence polarization, FP-Rh probe, HTS; Serine hydrolase RBBP9 (Homo sapiens), O75884; recombinant RBBP9; inhibition, % at 7.94 µM; 220,000 tested, 0.2% active; AID 1515, 2009;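 active = inhibition above the campaign mean of all tested compounds plus 3 SD, cut at about 14% in these data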;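 note: plate controls were DMSO wells with RBBP9 for no effect and wells lacking RBBP9 protein for full effect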
# Target sequence (O75884 whole entry, looked up): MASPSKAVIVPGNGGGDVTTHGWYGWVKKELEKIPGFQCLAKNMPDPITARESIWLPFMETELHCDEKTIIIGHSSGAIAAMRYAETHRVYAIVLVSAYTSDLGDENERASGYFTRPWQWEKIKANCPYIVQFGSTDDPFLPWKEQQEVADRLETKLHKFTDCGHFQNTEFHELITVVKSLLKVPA
#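 Material: RBBP9 protein. Amount: RBBP9 at 2.5 µM in dispensed solution, before mixing. Schedule: 30 min then 45 min, 25 °C. Medium: Tris buffer pH 8.0, NaCl, Pluronic. Measured by: fluorescence polarization. Measure: percent inhibition from mP, scaled between DMSO and no-protein wells. Replication: one well per compound.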
# RanGTP-Imp inh: inhibitors of RanGTP-importin-beta interaction, primary screen, biochemical, FRET, CFP-Ran, YFP-importin-beta, homogeneous. Ran GTPase (GTP-bound) - importin-beta complex. cell-free CFP-Ran/YFP-importin-beta FRET ratio. inhibition, % (test concentration not listed). 300,000 tested, 1.1% active. AID 2216, 2009;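 active = more than half of the replicate wells show a fall in the fluorescence ratio signal beyond about 16%, limit read from the data, passing the limit was not always enough; inconclusive = exactly half of the replicate wells pass the set limit; inactive = fewer than half of replicates pass the limit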;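 note: 0% = DMSO wells and 100% = Ran loaded with GDP instead of GTP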
# Runt-CBFb FRET: inhibitors of RUNX1 Runt–CBFb binding, primary screen, biochemical, FRET, Cerulean-Runt, Venus-CBFb, uHTS | Runt-related transcription factor 1 (Homo sapiens) + Core-binding factor subunit beta … | Cerulean-Runt/Venus-CBFb FRET ratio 530/480, 1 h | inhibition, % at 20 µM | 220,000 tested, 0.46% active;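 active = inhibition over about 50% at 20 µM in the single-dose screen, limit read from the data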;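 note: 0% = DMSO wells and 100% = excess unlabeled CBFb competitor control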
#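 Measured by: fluorescence energy transfer, 422 nm excitation, 530/480 nm emission; Assay system: Cerulean-Runt domain; Medium: Tris pH 7.5 buffer with BSA; Measure: loss of energy transfer signal; Controls: 5 µM unlabeled CBFb as full-inhibition high control; Incubation: protein complex preformed 1 h, compound exposure 1 h, room temperature, dark.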
# Runt-SMMHC FRET: inhibitors of RUNX1 Runt–CBFb-SMMHC binding, primary screen, biochemical, FRET, Cerulean-Runt, Venus-CBFb-SMMHC, uHTS. Cerulean-Runt/Venus-CBFb-SMMHC FRET ratio 530/480, 1 h. inhibition, % at 20 µM. AID 1434, 2008. Runt-related transcription factor 1 (Homo sapiens) + Core-binding factor subunit beta …. 220,000 tested, 0.74% active;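 active = mean inhibition across duplicate retests at 20 µM reaching about 50%, limit read from the data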;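 note: 0% = DMSO wells and 100% = wells with excess untagged CBFb-SMMHC; inhibitors lower the FRET ratio by blocking Runt binding to CBFb-SMMHC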
# Hck-Nef inh: inhibitors of Nef-activated human Hck kinase, primary screen, biochemical, Z-Lyte FRET, 384-well, Hck-YEEI. Tyrosine-protein kinase HCK (Homo sapiens), P08631. Recombinant Hck-YEEI plus Nef, Z-Lyte FRET kinase assay. inhibition, % at 20 µM. 220,000 tested, 0.68% active;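 active = Hck-Nef kinase inhibition above about 50%, limit read from the data; inactive = inhibition below that limit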;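 note: 0% = DMSO with Hck plus Nef and 100% = Hck alone without Nef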
# Target sequence (P08631 whole entry, looked up): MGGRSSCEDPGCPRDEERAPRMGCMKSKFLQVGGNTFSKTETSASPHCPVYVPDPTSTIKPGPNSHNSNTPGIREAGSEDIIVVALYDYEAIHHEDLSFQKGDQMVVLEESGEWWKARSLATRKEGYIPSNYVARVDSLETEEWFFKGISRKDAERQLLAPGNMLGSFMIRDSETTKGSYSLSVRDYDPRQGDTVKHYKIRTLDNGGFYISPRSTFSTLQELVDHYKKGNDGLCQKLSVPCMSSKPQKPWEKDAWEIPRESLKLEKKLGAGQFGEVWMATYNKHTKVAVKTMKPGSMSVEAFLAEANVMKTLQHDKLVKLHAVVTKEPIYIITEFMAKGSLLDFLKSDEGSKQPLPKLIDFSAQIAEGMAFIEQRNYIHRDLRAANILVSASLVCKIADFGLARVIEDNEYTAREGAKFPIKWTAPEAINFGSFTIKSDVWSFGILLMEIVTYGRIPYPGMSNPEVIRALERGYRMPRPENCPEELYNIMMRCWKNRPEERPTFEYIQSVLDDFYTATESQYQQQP
# YIC counter: YIC intramolecular FRET probe signal interference, dose response, counter-screen for RanGTP-importin-beta inhibitor project, biochemical, fluorescence FRET. shares compounds with RanGTP-Imp inh. Purified YIC probe, intramolecular FRET ratio YFP/CFP. IC50, µM. 1,000 tested, 40% active. AID 435026, 2010;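 active = fitted half-maximal inhibitory concentration no more than tenfold above the top dose tested; inconclusive = flat fit with 30 to 70% activity, or poor fit; inactive = half-maximal concentration beyond tenfold above the top dose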
# An asterisk follows results filed as active; ? = inconclusive; . = no result shown. A selection: hits, their analogues and other compounds. The true share with any hit is near 2.9%.
SMILES,M18AAP inhibitor,RBBP9 inh,RanGTP-Imp inh,Runt-CBFb FRET,Runt-SMMHC FRET,Hck-Nef inh,YIC counter
Cc1cccc(CN2CCC(n3nccc3NC(=O)CCCc3ccccc3)CC2)n1,-5.1,.,-2.3,.,.,.,.
COc1cc(C(=O)N/N=C(\C)Cn2nc([N+](=O)[O-])cc2C)ccc1O,-1.7,-1.7,-5.0,-0.3,3.2,1.2,.
COc1cccc(C2C(C(=O)c3cc4ccccc4o3)=C(O)C(=O)N2c2cc(C)on2)c1 (stereo unspecified),15.3,.,?,.,.,.,.
CCOC(=O)c1c(N)n(CCOC(=O)c2cccs2)c2nc3ccccc3nc12,2.1,-1.8,22.7*,44.7,109.0*,28.3,37.4*
C/C(=N/NS(=O)(=O)c1ccc(Cl)cc1)c1ccncc1,3.9,.,3.7,.,.,.,.
CCOC(=O)c1cnn(CCOC(=O)c2cccs2)c1NC(=O)c1cccs1,-1.7,-5.7,.,0.1,1.3,2.7,.
COc1ccc(-c2nc(=S)c3c([nH]2)Oc2ccc(C)cc2C3)cc1O,9.9,-13.6,-5.5,0.3,-18.0,1.8,.
CC(C)Cc1ccc(CN2CCC(n3nccc3NC(=O)C3CCCC3)CC2)cc1,-4.3,.,21.6*,.,.,.,>50
Cc1ccc(N(C(=O)c2csnn2)C(C(=O)NC2CCCCC2)c2cccnc2)cc1 (stereo unspecified),4.1,.,0.9,.,.,.,.
CC(Cc1ccco1)NC(=O)c1cccc(S(=O)(=O)N(C)C)c1 (stereo unspecified),-1.9,.,-3.1,.,.,.,.
CCS(=O)(=O)c1ccc(S(=O)(=O)CC)s1,-1.1,0.6,36.1*,-1.2,-0.5,1.0,>50
Cc1ccc(Cn2ccc(NC(=O)c3noc4c3CCc3ccccc3-4)n2)cc1,-4.1,-10.0,33.4*,2.2,-6.3,-2.5,>50
C=CCn1c(=O)c(C(=O)Nc2ccc(C)cc2)c(O)c2ccccc21,-2.1,.,28.2*,.,.,.,>50
C=CCNc1sc(C(=O)c2ccccc2)c(N)c1C#N,0.9,-4.8,2.2,-14.5,-4.7,2.1,.
N#Cc1c(NC(NC(=O)c2ccco2)C(=O)c2ccccc2)sc2c1CCCC2 (stereo unspecified),22.5,-0.2,1.6,27.9,16.9,1.5,.
C[C@@H]1CN([C@H](C)CO)C(=O)Cc2cc(NC(=O)Nc3ccc4c(c3)OCO4)ccc2O[C@@H]1CN(C)CC1CC1,.,.,.,.,.,.,>50
S=C(Nc1ccc(Oc2ccccc2)cc1)N1CCOCC1,3.3,.,-2.7,.,.,.,.
Cc1ccc2cc(C#N)c(N3CCCN(C(=S)NCCCN(C)C)CC3)nc2c1,-4.4,.,18.9*,.,.,.,25.1*
CC1(C)CCC[C@]2(C)[C@H]3CC(=O)O[C@]3(C)CC[C@@H]12,-0.7,.,21.0*,.,.,.,>50
COc1ccc(/C=N/NC(=S)Nc2cccc(C(=O)O)c2)cc1OC,24.6,-4.6,6.9,0.0,0.4,0.1,.
Cc1c(OCC(=O)NCc2ccncc2)ccc2c3c(c(=O)oc12)CCC3,5.7,.,17.0*,.,.,.,>50
N=c1oc2ccccc2cc1-c1nc(-c2ccc(Cl)cc2)cs1,-1.8,-0.9,16.7*,-45.7,-149.8,-0.7,32.3*
Cc1ccc(NC(=O)COC(=O)COc2cccc3c2OC(C)(C)C3)c(C)c1,.,.,-1.5,.,.,.,.
CCOC(=O)C1=C(C)NC2=C(C(=O)C(C(=O)OCC)C(c3cccc(OC)c3)C2)C1c1ccccn1 (stereo unspecified),-4.0,-10.1,26.3*,35.1,88.8*,30.3,21.4*
Cc1cccc(NC(=S)N/N=C/c2cccc([N+](=O)[O-])c2)c1,-4.7,-0.1,-1.1,1.3,0.1,0.7,.
SMILES,M18AAP inhibitor,RBBP9 inh,RanGTP-Imp inh,Runt-CBFb FRET,Runt-SMMHC FRET,Hck-Nef inh,YIC counter
Cc1cccc(Oc2nc(-c3cccc([N+](=O)[O-])c3)nc3ccccc23)c1C,4.7,-8.5,20.7*,2.3,1.5,-0.9,>50
O=C(c1ccccc1)c1cc2ccc(O)cc2oc1=O,8.2,-2.1,27.4*,.,174.0*,69.3*,18.2*
CSc1nc(-c2ccc(N(C)C)cc2)c(C#N)c(=O)n1C,3.7,4.0,16.9*,48.3,85.4*,-44.8,9.42*
COc1ccc(NC(=O)CSc2nnc3ccc(-c4ccccn4)nn23)cc1OC,.,.,-6.9,.,.,.,.
CN1CCCN(C(=O)Cc2c(Cl)cccc2Cl)c2nc3ccccc3nc21,-2.8,-10.6,21.7*,48.3,53.7*,8.0,27.8*
O=C1CC(C(=O)NC2CCCCC2)C2(CCCCC2)O1 (stereo unspecified),-4.3,-2.7,2.0,-1.2,1.5,5.8,.
O=C(/C=C/c1cccs1)Nc1ccc([N+](=O)[O-])cc1,-16.2,-8.6,18.8*,-6.0,-0.5,-0.1,>50
CC(C)CN(Cc1c(O)ccc2ccccc12)CC(C)C,6.0,-5.3,20.2*,8.2,-2.1,-4.3,>50
Cc1cc(NCCN(C)C)n2nc(-c3cccs3)cc2n1,-1.1,-4.5,17.2*,4.3,6.9,6.5,24.5*
COc1cc2c3nnc(-c4ccc(F)cc4)c-3cn(Cc3ccc(C)cc3)c2cc1OC,-1.4,1.0,-117.7,-243.0,-145.5,-2.8,.
CN(C)/C=C/C(=O)/C=C/c1ccc(Cl)cc1,4.4,-4.2,22.1*,0.5,1.3,2.6,>50
O=C(c1ccc(F)cc1)N1CCN(c2ccc([N+](=O)[O-])cc2-n2cccc2)CC1,1.6,-3.0,-1.0,8.0,-0.7,-3.2,.
COc1ccccc1CNC(=O)COC(=O)Cc1ccc(Cl)cc1,-4.8,-3.1,16.9*,0.4,-5.1,0.0,>50
NN1C(=O)/C(=C2/Sc3ccccc3N2CCCS(=O)(=O)O)SC1=S,4.8,.,13.7,.,.,.,.
O=C(NCC1CCCO1)c1coc2nc3ccccc3nc12 (stereo unspecified),5.2,-7.0,4.7,1.7,4.9,9.1,.
CCN1CCN(Cc2ccc(NC(=O)c3ccc(C)c(/C=C/c4cnc(Nc5cc(N6CCNCC6)nc(C)n5)cn4)c3)cc2C(F)(F)F)CC1,-8.6,.,31.0*,.,.,.,17.1*
C=CCN1C(=O)/C(=C\c2ccc(OC(=O)c3ccco3)c(OC)c2)SC1=S,11.4,0.5,18.7*,-4.8,-7.8,-31.5,>50
